Assay results as given in ChEMBL document CHEMBL1142135, “Multidrug resistance conferred by novel DNA polymerase mutations in human cytomegalovirus isolates” (Antimicrob Agents Chemother, 2007).

What was measured:
Type in all cases: functional, organism-based
Human betaherpesvirus 5 [1] = assay: Antiviral activity against Human CMV T2241 in HFF cells by SEAP assay; details: Human betaherpesvirus 5, T2241, HFF
How it was run: (§1)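 Cell-free stocks of AD169-derived recombinant viruses were inoculated at MOI 0.01 to 0.03 onto human foreskin fibroblasts. Cultures were grown without drug or with twofold increasing concentrations of GCV, FOS or CDV for 7 days. Supernatant SEAP activity was then measured. IC50 was derived by linear regression. Values are means and standard deviations of 7 to 23 replicate experiments.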

Human betaherpesvirus 5 [2] = assay: Antiviral activity against Human CMV T2211 in HFF cells by SEAP assay; details: Human betaherpesvirus 5, T2211, HFF; how it was run: as §1
Human betaherpesvirus 5 [3] = assay: Antiviral activity against Human CMV T2233 in HFF cells by SEAP assay; details: Human betaherpesvirus 5, T2233, HFF; how it was run: as §1
Human betaherpesvirus 5 [4] = assay: Antiviral activity against Human CMV T2293 in HFF cells by SEAP assay; details: Human betaherpesvirus 5, T2293, HFF; how it was run: as §1
Human betaherpesvirus 5 [5] = assay: Antiviral activity against Human CMV T2291 in HFF cells by SEAP assay; details: Human betaherpesvirus 5, T2291, HFF; how it was run: as §1
Human betaherpesvirus 5 [6] = assay: Antiviral activity against Human CMV T2311 in HFF cells by SEAP assay; details: Human betaherpesvirus 5, T2311, HFF; how it was run: as §1
Human betaherpesvirus 5 [7] = assay: Antiviral activity against Human CMV AD169 in HFF cells by PRA; details: Human betaherpesvirus 5, AD169, HFF
Human betaherpesvirus 5 [8] = assay: Antiviral activity against Human CMV T2293 in HFF cells by PRA; details: Human betaherpesvirus 5, T2293, HFF
Human betaherpesvirus 5 [9] = assay: Antiviral activity against Human CMV T2291 in HFF cells by PRA; details: Human betaherpesvirus 5, T2291, HFF
Human betaherpesvirus 5 [10] = assay: Antiviral activity against Human CMV T2311 in HFF cells by PRA; details: Human betaherpesvirus 5, T2311, HFF
Human betaherpesvirus 5 [11] = assay: Antiviral activity against Human CMV Towne in MRC5 cells by PRA; details: Human betaherpesvirus 5, Towne
How it was run: (§2)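 Plaque reduction in human lung MRC-5 fibroblasts, 80 to 100% confluent, infected with 50 PFU cell-free virus. Plates centrifuged 600 × g for 30 min, then 1 h at 37°C, 5% CO2. Inoculum removed; grown in duplicate with 0.625–160 μM GCV, 6.25–1,600 μM FOS or 0.0625–16 μM CDV in 0.8% carboxymethyl cellulose medium. Plaques counted at 7 days for IC50. Repeated 8–11 times; mean and SD.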

Human betaherpesvirus 5 [12] = assay: Antiviral activity against Human CMV T2296 in MRC5 cells by PRA; details: Human betaherpesvirus 5, T2296, MRC5; how it was run: as §2
Human betaherpesvirus 5 [13] = assay: Antiviral activity against Human CMV T2287 in MRC5 cells by PRA; details: Human betaherpesvirus 5, T2287, MRC5; how it was run: as §2

Structure (SMILES) | IC50 (Human betaherpesvirus 5 [1]) [µM] | IC50 (Human betaherpesvirus 5 [2]) [µM] | IC50 (Human betaherpesvirus 5 [3]) [µM] | IC50 (Human betaherpesvirus 5 [4]) [µM] | IC50 (Human betaherpesvirus 5 [5]) [µM] | IC50 (Human betaherpesvirus 5 [6]) [µM] | IC50 (Human betaherpesvirus 5 [7]) [µM] | IC50 (Human betaherpesvirus 5 [8]) [µM] | IC50 (Human betaherpesvirus 5 [9]) [µM] | IC50 (Human betaherpesvirus 5 [10]) [µM] | IC50 (Human betaherpesvirus 5 [11]) [µM] | IC50 (Human betaherpesvirus 5 [12]) [µM] | IC50 (Human betaherpesvirus 5 [13]) [µM]
Nc1ccn(C[C@@H](CO)OCP(=O)(O)O)c(=O)n1 [CIDOFOVIR] | 0.3 | 0.2 | 0.3 | 5.2 | 0.7 | 4.7 | 0.9 | 4.9 | 3.3 | 8.9 | 0.3 | 0.6 | 1.8
O=C(O)P(=O)(O)O [FOSCARNET] | 42 | 41 | 45 | 32 | 274 | 308 | 78 | 122 | 431 | 732 | 62.8 | 63.4 | 486
Nc1nc2c(ncn2COC(CO)CO)c(=O)[nH]1 [GANCICLOVIR] | 1.4 | – | 1.4 | 5.6 | 7.1 | 30.2 | 1.9 | 10 | 4.1 | 12.4 | 4.9 | 5.4 | 30.1
